Bioassay records as filed in PubChem.
This is a sample that favours compounds with a hit; in the whole collection about 2.5% have one here.
OX1R antag-1 – OX1R (HCRTR1) antagonists, primary screen, fluorescence, CHO/OX1R cells, Fluo-8 calcium, orexin A; inhibition, % at 5 µM; Fluo-8 calcium fluorescence; AID 434989, 2010; Orexin/Hypocretin receptor type 1 (Homo sapiens), O43613; 330,000 tested, 0.43% active;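 active means inhibition above its plate's threshold, mean inhibition of all tested compounds on the plate plus 3 SD, cut at about 37% in these data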;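 further: 0% = orexin A challenge wells and 100% = SB-334867-A antagonist wells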
Target sequence (O43613 whole entry, looked up): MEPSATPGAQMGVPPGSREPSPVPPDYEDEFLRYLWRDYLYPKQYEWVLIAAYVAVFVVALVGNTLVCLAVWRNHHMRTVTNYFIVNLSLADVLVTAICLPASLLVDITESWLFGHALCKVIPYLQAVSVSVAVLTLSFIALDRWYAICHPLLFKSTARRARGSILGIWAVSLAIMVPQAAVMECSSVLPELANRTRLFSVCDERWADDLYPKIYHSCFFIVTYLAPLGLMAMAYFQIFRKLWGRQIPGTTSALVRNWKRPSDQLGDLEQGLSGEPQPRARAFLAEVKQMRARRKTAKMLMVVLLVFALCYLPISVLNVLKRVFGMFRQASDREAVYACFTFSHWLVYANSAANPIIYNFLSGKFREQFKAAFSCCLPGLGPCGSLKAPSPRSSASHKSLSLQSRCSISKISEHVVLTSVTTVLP
TRPN1 ag – zebrafish TRPN1 channel agonists, primary screen, cell-based, HEK293, calcium fluorescence | transient receptor potential cation channel N1 (TRPN1/NompC), Danio rerio | HEK293 zebrafish TRPN1-YFP, Fluo-8 calcium fluorescence; 100% = response to 87 µM carbachol | activation, % at 3 µM | 220,000 tested, 0.18% active | AID 1424, 2008;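 active means activation above its plate's cutoff, the mean activation of test wells on that plate plus 3 SD, cut at about 19% in these data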;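 further: 0% = DMSO alone and 100% = 87 µM carbachol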
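System: zebrafish TRPN1-YFP in HEK293 cells / Dosing: 3 µM single point / Timing: dye loading 1 h at 37 °C, then 30 min room temperature / Signal: Fluo-8 calcium fluorescence, excitation 470-495 nm, emission 515-575 nm / Read-out basis: percent activation from peak over basal fluorescence ratio, control-normalized / Control set: high carbachol 87 µM, low DMSO alone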
OX1R antag-2 – antagonists of human orexin 1 receptor (OX1R); Orexin/Hypocretin receptor type 1 (Homo sapiens), O43613; OX1R-expressing cells, FRET antagonist read-out; inhibition, % at 6.6 µM; 330,000 tested, 1.8% active; AID 485270, 2010; in the data active means inhibition mostly above about 38%, no sharp cut-off; inactive means mostly below about 40%;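 further: 0% = agonist challenge alone and 100% = reference antagonist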
TRPML3 agonist – human TRPML3 channel agonists, primary screen, cell-based, HEK293 TRPML3-YFP, Fluo-8 calcium fluorescence, 3 µM | 100% = the carbachol control signal | activation, % at 3 µM | 220,000 tested, 0.29% active;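 active means activation above its plate's cutoff, the mean activation of the plate's test wells plus 3 SD, cut at about 12% in these data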;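 further: 0% = DMSO only wells and 100% = carbachol wells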
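Material: TRPML3-YFP stable HEK293 cells | Dosing: One concentration, 3 µM nominal, 0.3% DMSO | Timing: 125 s total fluorescence read per well | Technique: Fluo-8 calcium dye fluorescence, ex 470-495, em 515-575 nm | Measure: Percent activation from peak-to-basal fluorescence ratio, scaled between DMSO and carbachol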
CHO parental Ca – ATP-evoked calcium signal inhibitors, parental CHO, primary screen, counter-screen for OX1R antagonist project, cell-based, fluorescence, Fluo-8 calcium dye. parental CHO-K1, ATP-induced calcium, Fluo-8 fluorescence. inhibition, % at 5.6 µM. 330,000 tested, 0.63% active;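 active means inhibition above that plate's mean sample inhibition plus 3 SD, cut at about 26% in these data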;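 further: 0% = ATP-challenged DMSO wells and 100% = DMSO wells without ATP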
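Measured by: calcium-sensitive Fluo-8 fluorescence / Test system: CHO parental line / Controls: ATP-challenged DMSO wells low, unchallenged DMSO wells high / Measure: % inhibition / Compound: single nominal dose of 5.6 µM per compound / Replicates: single well per compound, no replicates / Reagent: ATP as calcium-mobilizing challenge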
* marks the source's active call; other numbers are inactive results; / = no result given.

SMILES	OX1R antag-1	TRPN1 ag	OX1R antag-2	TRPML3 agonist	CHO parental Ca
O=C(CNC(=O)c1ccccc1Br)N/N=C\c1cc([N+](=O)[O-])cc(Br)c1O	-0.2	/	52.7*	/	0.5
CCC(=O)N(CCc1ccccc1)Cc1cc2cccc(C)c2[nH]c1=O	-30.2	/	7.6	/	-20.4
CCc1cccc(NS(=O)(=O)c2ccc3c(c2)N(C)CCO3)c1	-5.8	/	32.0	/	1.3
O=C(Nc1ccccc1N1CCOCC1)c1ccccc1[N+](=O)[O-]	-20.1	-0.1	13.4	-0.1	-12.8
CC(C)(CNC(=O)c1cc([N+](=O)[O-])ccc1N1CCC(Cc2ccccc2)CC1)N1CCOCC1	-16.0	/	6.0	/	-29.0
COc1ccc(CNc2ncnc3c2[nH]c2cc(OC)c(OC)cc23)cc1	-2.8	4.1	4.2	2.9	13.9
CC(=O)Oc1ccc(Nc2ccccc2)cc1	-7.5	-1.3	49.7*	0.8	-1.2
CN1C[C@H](C(=O)N[C@]2(C)O[C@@]3(O)[C@@H]4CCCN4C(=O)[C@H](Cc4ccccc4)N3C2=O)CC2c3cccc4[nH]cc(c34)C[C@H]21 (some centres undefined)	-20.9	/	14.8	/	-6.5
O=C(CCCCCN1C(=O)c2cccc3cccc(c23)C1=O)NCCCO	-9.5	/	52.0*	/	5.4
O=C(Nc1cccnc1)C1CCCN1S(=O)(=O)c1ccc(Cl)c(Cl)c1 (centres undefined)	1.5	1.9	62.6*	0.6	-15.1
O=C(CSc1nc2ccccc2s1)NCc1ccc2c(c1)OCO2	-12.6	-0.8	44.4	-0.1	-0.9
CCOc1ccc(S(=O)(=O)N2CCC(C(=O)NCC3CCCO3)CC2)cc1C (centres undefined)	-13.3	/	7.3	/	-11.6
O=C(Nc1ccccc1)Nc1ncc([N+](=O)[O-])s1	/	22.2*	/	17.0*	/
COc1ccc(-c2nc(N3CCCCCC3)sc2C(=O)c2ccccc2)cc1	55.9*	-0.8	38.7	-0.2	36.1*
COc1ccc(CCNC(=O)COc2ccc(S(=O)(=O)N3CCOCC3)cc2)cc1OC	14.7	0.6	48.8*	1.1	-6.8
N#C/C(=C\c1ccc(N2CCOCC2)o1)C(=O)NCCc1ccccc1	19.0	25.5*	26.2	13.6*	11.7
CC(=O)Nc1cccc(NC(=O)Cc2nc(-c3ccccc3)sc2-c2ccc(C)cc2)c1	13.1	0.1	68.4*	0.8	-2.4
CCN(C(=O)COC(=O)c1cc2c(s1)CCCC2)c1c(N)n(Cc2ccccc2)c(=O)[nH]c1=O	-19.6	/	15.2	/	-7.6
O=C(NC1CCN(S(=O)(=O)c2ccc(F)cc2)CC1)c1cccc(F)c1	-29.1	/	9.3	/	-7.1
O=C(COC(=O)c1ccc([N+](=O)[O-])o1)Nc1ccc(Br)cc1F	-7.1	/	28.1*	/	-0.1
CN1/C(=C\C(=S)NC(=O)c2cccc(Br)c2)C(C)(C)c2ccccc21	-19.7	1.0	12.0	1.2	-11.5
COc1cccc(CC(=O)OCC(=O)NNC(=O)c2ccc([N+](=O)[O-])cc2)c1	-11.3	/	59.9*	/	-8.7
O=C(COC(=O)c1ccc([N+](=O)[O-])o1)NCCc1ccccc1	6.4	/	31.5*	/	-5.0
C#C[C@]1(O)CC[C@H]2[C@@H]3[C@H](C)CC4=C(CCC(=O)C4)[C@H]3CC[C@@]21C	-11.4	/	34.2	/	1.8
COc1ccc(CC(=O)NCc2nnc(SCC(=O)Nc3ccc(OC)cc3)n2C)cc1	-8.7	-0.2	5.7	0.2	-17.1
SMILES	OX1R antag-1	TRPN1 ag	OX1R antag-2	TRPML3 agonist	CHO parental Ca
CN(C(=O)Nc1ccc(Cl)c(Cl)c1)c1ccccc1C(=O)O	18.1	0.0	9.8	0.9	35.4*
CN(C)c1ccc(NC2=C(Cl)C(=O)c3ccccc3C2=O)cc1	30.7	-1.8	92.4*	-1.3	34.7*
CCCCCCCCCCOC(=O)Cn1c(COc2cccc(C)c2)[n+](C)c2ccccc21	74.9*	/	16.6	/	65.3*
COc1cccc(CNC(=O)CC(NC(=O)c2ccccc2)c2ccccc2)c1 (centres undefined)	-25.3	/	25.5	/	-18.3
Cc1ccc2cccc(NC(=S)NC(=O)c3ccnn3C)c2n1	21.9	-0.8	48.0*	1.3	-44.8
Cc1cccc(C)c1N=C1C(=O)Nc2ccccc21	-11.4	/	2.5	/	-0.2
O=C(Nc1ccc([N+](=O)[O-])cc1)Nc1ccc(OC(F)F)c(Cl)c1	84.2*	18.4	76.2*	5.1	100.2*
CCCCNC(=O)/C(=C\c1ccc([N+](=O)[O-])o1)NC(=O)c1ccccc1	-25.2	0.4	36.0	-0.2	-15.2
O=C(N/N=C/c1cccc([N+](=O)[O-])c1)c1cc[n+](CCO)cc1	-3.8	/	69.0*	/	0.6
O=C(CSc1nnc(-c2ccc(C(F)(F)F)cn2)o1)Nc1cccc(Cl)c1	0.5	1.0	1.0	0.0	-5.8
Cc1sc2ncnc(NCCc3ccc(S(N)(=O)=O)cc3)c2c1C	20.1	5.7	37.2	2.4	52.7*
CCOc1ccc(N(CC(=O)O)S(=O)(=O)c2ccc(OC)c(OC)c2)cc1	3.0	1.1	23.1	0.9	-6.1
CCCCCCCCCCOC(=O)Cn1c(COc2ccccc2C)[n+](C)c2ccccc21	53.1*	/	-0.3	/	43.2*
CCOc1cccc(C(=O)Nc2cccc(-c3nnc(-c4ccccc4)o3)c2)c1	-21.1	2.0	6.6	0.6	-0.3
CCC1(C)CC2(CCCN(CCC(=O)c3ccccc3)C2)CCO1 (centres undefined)	-6.3	1.5	7.0	1.7	6.0
Cc1c(C(=O)Nc2ccc3c(c2)OCCO3)sc2nc(-c3ccccc3)cn12	67.5*	5.5	65.6*	1.7	45.6*
Cc1noc(COc2ccccc2OCC(N)=O)n1	3.6	/	1.7	/	-11.7
CC(NC(=O)COC(=O)c1cc([N+](=O)[O-])ccc1N1CCOCC1)c1ccc(F)cc1 (centres undefined)	-15.4	/	39.5*	/	-16.0
C/C(=N\NC(=O)c1ccccc1F)c1cccc(NC(=O)c2ccccc2)c1	-22.2	/	10.0	/	-12.1
CCOC(=O)C1C(c2ccccc2)C(C(=O)OCC)S(=O)(=O)C(CCN(CC)CC)S1(=O)=O (centres undefined)	-27.5	0.5	10.5	0.8	-7.3
O=C(Cc1cccs1)N/N=C\c1ccc([N+](=O)[O-])s1	-14.0	0.6	46.6	1.5	-12.4
Cc1cc(=O)oc2cc(NC(=O)c3c(Cl)cnn3C)ccc12	-12.7	/	61.3*	/	-6.1
O=C(O)Cn1ccc2cc(S(=O)(=O)N3CCCCCC3)ccc21	-7.4	/	4.8	/	-1.3
O=C(N/N=C/c1ccncc1)c1cccc([N+](=O)[O-])c1	-3.6	0.5	56.9*	0.6	-6.3
COc1ccc(OC)c(NC(=O)c2ccccc2NS(=O)(=O)c2cccc3cccnc23)c1	5.5	0.0	63.9*	-0.4	-8.6
C[C@@H]1CN([C@@H](C)CO)C(=O)c2cccc(NC(=O)C3CCCCC3)c2O[C@@H]1CN(C)Cc1ccc(Cl)c(Cl)c1	-22.6	/	6.4	/	-36.4
COc1ccc(C(N)c2nccc3cc(OC)c(OC)cc23)cc1OC (centres undefined)	-41.4	/	72.7*	/	-14.0
